Results taken from the RNAGym collection of RNA variant scans (doi:10.1126/science.aae0568).
This sample holds only a part of the variants without activity.

B1: tRNA (parent)
chain: GUUCCGUUGGCGUAAUGGUAACGCGUCUCCCUCCUAAGGAGAAGACUGCGGGUUCGAGUCCCGUACGGAACG

Variants of: B1
Assay: yeast fitness relative to wild type (ratio to wild type); higher = fitter; tRNA-Arg(CCU), competitive growth, 37 C, YPD
Summary of the method: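 Amplicons of the tRNA-Arg(CCU) gene were sequenced, 100-nucleotide paired-end, from the start population and from each end population of a pooled yeast competition. The competition, in six parallel replicates, lasted 24 hours in YPD at 37°C. Fitness relative to wild type was calculated from changes in genotype frequencies. Genotypes had to have ≥ 100 starting reads, and estimates < 0.5 were set to 0.5.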

| Variant | yeast fitness |
| --- | --- |
| GGUCCGUUGGCGUAAUGGUAACGUGUCUCCCUCCUAAGGAGAAGACUGCGGGUUCGAGUCCCGUACCGAACG [U2G C24U G67C] | 0.681 |
| GGUCCGUUGGUGUAUUGGUAACGCGUCUCCCUCCUAAGGAGAAGACAGCGGGUUCGAGUCCCGUACGGAACG [U2G C11U A15U U47A] | 0.578 |
| GGUCCGUUGGGGUAAUGGUGACGUGCCUCCGUCCUAAGGAGAAGACUGCGGGUUCGAGUCCCGUACGGAACG [U2G C11G A20G C24U U26C C31G] | ≤ 0.5 |
| GGUCCGUUGGCGUAAUGGUAAUGCGUCUCCCUCCUAAGGUGAAGACUGCGGGUUCGAGUCCCGUACGGAACG [U2G C22U A40U] | ≤ 0.5 |
| GGUCCGUUGGGGUAAUGGUAACGCGUCUCGCUCCUAAGGAGAAGACUGCGGGUUCGAGUCCCGUACGGAACG [U2G C11G C30G] | 0.614 |
| GGUCCGUUGGCGUAAUGGUAACGGGUCUGCGUCCUAAGGAGAAGACUGCGGGUUCGAGUCCCGUACGGCACG [U2G C24G C29G C31G A69C] | ≤ 0.5 |
| GGUCCGUUGGGAUAAUGGUUACGCGUCUCGCUCCUAAGGAGAAGACUGGGGGGUCGAGUCCCGUACGGAACG [U2G C11G G12A A20U C30G C49G U53G] | ≤ 0.5 |
| GGUCCGUUGGCGUAAUGGUAAUGGGUCUCCCUCCUAAGGAGAAGACUGCGCGUUCGAGUUCCGUACAGAACG [U2G C22U C24G G51C C60U G67A] | ≤ 0.5 |
| GGUCCGUUGGCGUAAUGGUAAGGCGCGUCACGCCUAAGGAGAAGACUGCGGGUUGGAGUCCCGUACGGAACG [U2G C22G U26C C27G C30A U32G C55G] | ≤ 0.5 |
| GGUCGGUUGGCGUAAUGGUACCGCGUCUCCCUCCUAAGGAGAUGACUGCAGUUUCGAGUCCCGUACGGCACG [U2G C5G A21C A43U G50A G52U A69C] | ≤ 0.5 |
| GGUCCGUUGGCGUAAUGGUAAUGGGUCUCCCUCCUAAGGAGAAGACUGCGGGUUCGAGUCCCGUAUGGAGCG [U2G C22U C24G C66U A70G] | ≤ 0.5 |
| GGUCCGUUGGCGUAAUGGUAAAGCGUCUCCCUCCUGAGGAGAAGACUGCGGAUUCGAGUCCCGUAAGGUACG [U2G C22A A36G G52A C66A A69U] | ≤ 0.5 |
| GGUCCGUUGGCGUAAUGGUAACGCGUCUUCCUCCUAAGGAGAAGACUGCGGGUUUGAGUCCCGUACGGAACG [U2G C29U C55U] | 0.527 |
| GGUCCGUUGGUGUAAUGGUAACGCGUCUCCCUCCUAAGGAGAAGACUGCGGGUUGGAGUCCCGUACGGAACG [U2G C11U C55G] | ≤ 0.5 |
| GGUCAGUUGGCGUAAUGGUAACGCGUCUCCCUCCUAAGGAGAAGACUGCGGGUUGGAGUCCCGUACGGAACG [U2G C5A C55G] | 0.561 |
| GGUCCGUUGGCGUAAUGGUAACGGGUCUGCAUCCUAAGGAGAAGACUGCGGGUUCGAGUCCCGUACGGAACG [U2G C24G C29G C31A] | ≤ 0.5 |
| GGUCCGUUGGUGUAAUGGUAACGCGUCUCCCUCCUAAGGAGAAGACUGCGGGUUCGAGUCCCGUACGGAACG [U2G C11U] | 0.824 |
| GGUUCGUCGGCGUAAUGGUAACGCGUCUCCCUCCUAAGGAGAAGACUGCGGGUUCGAGUCCCGUACGGAACG [U2G C4U U8C] | 0.732 |
| GGUCCGUUGGUGUAAUGGUAACGCGUCUCCCUCCUAAGGAGAAGCCUGCGGGGUCGAGUCCCGUGCGGAACG [U2G C11U A45C U53G A65G] | ≤ 0.5 |

| Variant | yeast fitness |
| --- | --- |
| GGUCCGUUGGCGUAAUGGUAACGCGUUUCCCUCCUGAGGAGAAGACUGCGGGUUCGAGUCCCGUACGGAACG [U2G C27U A36G] | 0.552 |
| GGUCCGUUGGUGUAAUGGUAACGCGUCUCCCUCCUAAGGAGAAGCCUGCGGGGUCGAGUCCCGUACGGUACG [U2G C11U A45C U53G A69U] | 0.544 |
| GGUCAGUUGGCGUAAUGGAAACGCGUCUCGCUCCUAAGGAGAAGACUGCGGGUUUGAGUCCCGUACGCAACG [U2G C5A U19A C30G C55U G68C] | ≤ 0.5 |
| GGUCCGUUGGCGUAAUGGUAACGGGUCUCCCUCCUAAGGAGAAGACUGAGGGUUCGAGUCCCGUACGGAACG [U2G C24G C49A] | ≤ 0.5 |
| GGUCCGUUGGCGUAAUGGUAAUGGGUCUCCCUCCUAAGGAGAAGACUGCGGGUUCGAGUCCCGUACGGAACG [U2G C22U C24G] | 0.596 |
| GGUCCGUUGGCGUAAUGGUAACGCGUUUCCCUCCUAAGGAGAAGACUGCGGGUUUGAGUCCCGUACGGAACG [U2G C27U C55U] | ≤ 0.5 |
| GGUCCGUUGGCGUAAUGGUAAUGGGUCUCCCUCCUAAGGAGAAGACUGCGGGUUCGAGUCCCAUACGGCACG [U2G C22U C24G G63A A69C] | ≤ 0.5 |
| GGUCAGUUGGCGUAAUGGAAACGCGUCUCGCUCCUAAGGAGACGACUGCGGGUUCGAGUCCCGUACGGCACG [U2G C5A U19A C30G A43C A69C] | 0.537 |
| GGUCCGUUGGCGUAAUGGUAACGCGUUUCCCUCCUAAGGAAUAGAGUGCGGGUUCGAGUCCCGUACGGAACG [U2G C27U G41A A42U C46G] | ≤ 0.5 |
| GGUCCGUUGGCGUAAUGGUAACGCGUCUUCCUCCUAAGGAGAAGACUGGGGGUUGGAGUCCCCUACGGAACG [U2G C29U C49G C55G G63C] | ≤ 0.5 |
| GGUCAGUUGGCGUAAUGGUAACGCGUCUCCCUCCUAAGGAGAAGACUGCGGGUUCGAGUCCCGUACGGACCG [U2G C5A A70C] | ≤ 0.5 |
| GGUCCGUUGGCGUAAUGGUAACGCGUUUCCCUCCUAAGGAGAAGAUUGCGGGUUCGAGUCCCAUACGGAACG [U2G C27U C46U G63A] | 0.811 |
| GGUCCGUUGGCGUAAUGGUAACGUGUCUCCCUCCUAAGGAGAAGACUGCGGGUUGGAGUCCCGUACGGAUCG [U2G C24U C55G A70U] | ≤ 0.5 |
| GGUCCGUUGGCGUAAUGGUAAUGCGUCUCCCUCCUAAGGAGAAGACUGCGGGUUCGAGUCCUGUACGGAACG [U2G C22U C62U] | 0.616 |
| GGUCAGUUGGCGUAAUGGUAACGCGUCUCCCUCCUUAGGAGAAGACUGCGGGUUCGAGUCCCGUACGGAACG [U2G C5A A36U] | ≤ 0.5 |
| GGUCAGUUGGCGUAAUGGAAACGCGUCUCGCUCCUAAGGAGACGACUGCGGGUUCGAGUCCCGUACGGAACG [U2G C5A U19A C30G A43C] | ≤ 0.5 |
| GGUCCGUUGGCGUAAUGGUAACGUGUCUCCCUCCUAAGGAGAAGACUGCGGGUUCGAGUCCCGUACGGAACG [U2G C24U] | 0.786 |
| GGUCCGUUGGCGUAAUGGUAACGCGUUUCCCUCCUAAGGAGAAGAGUGCGGGUUCGAGUCCCGUACGGAACG [U2G C27U C46G] | 0.564 |
| GGUCCGUUGGCGUAAUGGUAACGAGUCUCCCUUCUAAGGGGAAGACUGCGCGUUCGUGUCCCGUACGGAACG [U2G C24A C33U A40G G51C A57U] | ≤ 0.5 |
